Laboratory results as given in PubChem BioAssay.
Activity calls are given as the source filed them.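 How the source made its calls, unless noted: active means inhibition of the reporter signal at or above 50%; inactive means inhibition below 50%.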

Key:
[1] = inhibitors of TNFa-induced NFkB p65 translocation, primary screen, imaging, HUVEC, MLSMR starter and 10KST1 sets (AID 438;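 active means inhibition above 20% together with a positive visual image hit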;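 further: compound added about 3h40 before a 20 min TNFalpha stimulation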;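 on inhibition: signal is the nuclear over cytoplasmic p65 intensity ratio per well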); conditions: HUVEC TNFa-induced p65 nuclear translocation; cell count: measured here: nuclei count (cytotoxicity indicator), at 2.08 µM; inhibition: at 2 µM, stronger effect = higher value, 0% TNFa-plus-vehicle, 100% no-TNFa wells
[2] = reduction of polyQ htt aggregates in cells – imaging, exon1htt(103Q)mCFP cells, high-content imaging, primary screen (AID 483;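 active means visual image review flags a hit and inhibition of aggregation exceeds 20%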;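 further: compound exposure lasted 3 days before fixation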;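 on nuclei count: percent of the per-plate median nuclei count of sample wells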); conditions: exon1htt(103Q)mCFP cell line, aggregate imaging, at 2 µM; inhibition of aggregation: stronger effect = higher value; nuclei count: measured here: cell count, toxicity
[3] = endothelial E-selectin expression blockers – imaging, HUVEC, immunofluorescence, MLSMR starter and 10KST1 sets, primary screen (AID 487;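 active means visually confirmed hit in the image check and inhibition above 20%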;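 on inhibition: signal is fraction of cell area covered by stained E-selectin grains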;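 on nuclei count: 100% = median nuclei count of all wells on the same plate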); conditions: HUVEC TNFalpha-induced E-selectin immunofluorescence imaging, at 2 µM; inhibition: stronger effect = higher value; nuclei count: measured here: cell number, toxicity
[4] = target: Voltage-gated potassium channel subunit beta-2 (Rattus norvegicus) (UniProt P62483); test: inhibitors of rat Kvbeta2 reductase activity – biochemical, NADPH fluorescence, primary screen (AID 622;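 active means fluorescence slope higher than the sample average by over 3 SD, cut at about -0.22 in these data, passing the limit was not always enough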;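 further: slope of raw intensity against log time taken from 70 to 1610 s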); conditions: recombinant KvBeta, 4-cyanobenzaldehyde reduction, at 10 µM, stronger effect = higher value
[5] = target: Voltage-gated potassium channel subunit beta-2 (Rattus norvegicus) (UniProt P62483); test: enhancers of rat Kvbeta2 NADPH turnover – biochemical, NADPH fluorescence, primary screen (AID 623;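 active means NADPH fluorescence slope more negative than the mean of all samples by about 3 SD, 99.7% confidence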;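 further: fluorescence intensity change per second fitted from 20 to 320 s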); conditions: Recombinant KvBeta, NADPH fluorescence decrease slope, 10 min; at 10 µM; stronger effect = lower value
[6] = target: Muscarinic acetylcholine receptor M4 (Homo sapiens) (UniProt P08173); test: M4-linked GIRK flux change, two-sided – cell-based, HEK293 M4/GIRK, thallium flux, BTC-AM, M4 allosteric agonist project, primary screen (AID 625;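 active means fluorescence slope after compound addition differing from the mean of all tested samples at 99.7% confidence, mostly higher but some lower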;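 further: thallium influx through GIRK channels coupled to M4 in HEK293 cells with BTC-AM dye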); conditions: at 10 µM, actives lie on both sides
Procedure, shortened: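 Assay system: HEK293 cells with M4 receptor and GIRK channels / Controls: carbachol and DMSO controls / Schedule: 1 h dye loading, 2 min kinetic read / Technique: kinetic fluorescence with BTC-AM dye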

[7] = blockers of RIG-like receptor reporter activation – cell-based, Sendai virus stimulus, luciferase, 10K MLSCN set, TLR/RLR signaling modifier project, primary screen (AID 602276;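 active means inhibition at or above 50% at 10 µM; inactive means inhibition below 50%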;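 further: firefly luciferase from ISG56 promoter only with Renilla not read in this screen; 0% = Sendai virus plus DMSO and 100% = medium plus DMSO without virus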); conditions: HEK293 RL24 IRF3 luciferase reporter, at 10 µM, stronger effect = higher value
[8] = TLR3 IRF3 reporter activation blockers – cell-based, poly I:C stimulus, luciferase, 10K MLSCN set, primary screen (AID 602277); conditions: HEK293-TLR3 RL24 IRF3 luciferase reporter, at 10 µM, stronger effect = higher value

Muscarinic acetylcholine receptor M4 (Homo sapiens), sequence (P08173 whole entry, looked up): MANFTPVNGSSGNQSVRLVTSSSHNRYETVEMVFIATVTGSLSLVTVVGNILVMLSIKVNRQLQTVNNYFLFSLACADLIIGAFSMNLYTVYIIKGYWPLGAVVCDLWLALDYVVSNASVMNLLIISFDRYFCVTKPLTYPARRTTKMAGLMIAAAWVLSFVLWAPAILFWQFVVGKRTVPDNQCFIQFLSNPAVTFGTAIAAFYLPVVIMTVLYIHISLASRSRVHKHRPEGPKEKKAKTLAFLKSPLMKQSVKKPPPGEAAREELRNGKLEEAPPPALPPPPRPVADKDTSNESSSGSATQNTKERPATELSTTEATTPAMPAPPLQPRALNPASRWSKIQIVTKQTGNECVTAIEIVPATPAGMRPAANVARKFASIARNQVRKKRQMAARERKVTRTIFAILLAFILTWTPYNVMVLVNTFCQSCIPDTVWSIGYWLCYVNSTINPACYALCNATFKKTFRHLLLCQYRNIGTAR
Voltage-gated potassium channel subunit beta-2 (Rattus norvegicus), sequence (P62483 whole entry, looked up): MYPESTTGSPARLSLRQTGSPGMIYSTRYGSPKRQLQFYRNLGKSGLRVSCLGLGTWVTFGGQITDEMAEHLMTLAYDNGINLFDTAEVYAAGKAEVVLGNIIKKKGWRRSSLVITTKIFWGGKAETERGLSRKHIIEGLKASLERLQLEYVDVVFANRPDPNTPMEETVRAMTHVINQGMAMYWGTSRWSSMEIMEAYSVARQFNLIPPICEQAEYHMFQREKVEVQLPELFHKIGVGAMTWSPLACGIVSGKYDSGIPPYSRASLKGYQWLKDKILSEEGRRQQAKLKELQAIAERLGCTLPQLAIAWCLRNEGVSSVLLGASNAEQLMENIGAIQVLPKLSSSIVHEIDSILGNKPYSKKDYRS

Structure (SMILES) | cell count [1] | inhibition [1] | inhibition of aggregation [2] | nuclei count [2] [%] | inhibition [3] | nuclei count [3] [%] | fluorescence slope [4] | NADPH fluorescence slope [5] | fluorescence slope [6] | inhibition [7] | inhibition [8]
O=C(CS(=O)(=O)Cc1ccccc1)N1CCc2ccccc2C1 | 753 | -0.7% (inactive) | 13.8% (inactive) | 97.8 | -110% (inactive) | 124 | -0.529 (inactive) | -4.4e-05 (inactive) | 0.00542 (inactive) | -17.6% (inactive) | -31.5% (inactive)
COc1cc2c(cc1OC)CN(Cc1nc3ccsc3c(=O)[nH]1)CC2 | 335 | -6.2% (inactive) | 26.3% (inactive) | 93 | -5.2% (inactive) | 110 | -0.579 (inactive) | -3.9e-05 (inactive) | 0.0061 (inactive) | 24.1% (inactive) | 41.1% (inactive)
CCOC(=O)C1CCN(S(=O)(=O)c2cc(Cl)c(C)cc2OC)CC1 | 441 | -9.5% (inactive) | -0.9% (inactive) | 109 | -41% (inactive) | 116 | -0.587 (inactive) | 1.4e-05 (inactive) | 0.00585 (inactive) | 19.9% (inactive) | 38.6% (inactive)
CN1CC=C2C(C#N)=C(N)C(C#N)(C#N)C(c3cccc(Cl)c3Cl)C2C1 (stereo not given) | 566 | -8.5% (inactive) | -7.2% (inactive) | 110 | -13.9% (inactive) | 99.2 | -0.399 (inactive) | -0.000109 (inactive) | 0.00362 (inactive) | 8.89% (inactive) | 9.8% (inactive)
CCOC(=O)c1[nH]c(C)c(C(=O)N2CCN(c3ccc(F)cc3)CC2)c1C | 755 | -2.2% (inactive) | -27% (inactive) | 118 | -175% (inactive) | 119 | -0.451 (inactive) | 1.1e-05 (inactive) | 0.00564 (inactive) | 1.11% (inactive) | 8.18% (inactive)
COc1ccc(-n2nnnc2-c2cccc(OC)c2)cc1 | 573 | -45.9% (inactive) | -61.4% (inactive) | 2.6 | -101% (inactive) | 105 | -0.252 (inactive) | -3.1e-05 (inactive) | 0.00701 (inactive) | 34.8% (inactive) | 47.8% (inactive)
CCC(=NC(C)c1ccccc1)c1c(O)n(C)c(=O)n(C)c1=O (stereo not given) | 287 | 9.3% (inactive) | 3.2% (inactive) | 72.1 | -50.4% (inactive) | 133 | -0.518 (inactive) | -0.000132 (inactive) | 0.00372 (inactive) | 8.09% (inactive) | -40% (inactive)
CC1(C)CC(=O)c2cnc(NCc3ccco3)nc2C1 | 480 | 7.7% (inactive) | -7.2% (inactive) | 96.1 | -165% (inactive) | 150 | -0.407 (inactive) | -1.8e-05 (inactive) | 0.00659 (inactive) | -11.5% (inactive) | -26.2% (inactive)
Cn1c(SCc2cccc3ccccc23)nnc1-c1ccco1 | 574 | 1.6% (inactive) | 3.5% (inactive) | 101 | -63% (inactive) | 103 | -0.545 (inactive) | 2.1e-05 (inactive) | 0.00593 (inactive) | -8.19% (inactive) | -65.7% (inactive)
CCCN1CCN(CCCNC(=O)Cn2nc(-c3ccc(Cl)cc3)ccc2=O)CC1 | 514 | 13.6% (inactive) | 0.1% (inactive) | 106 | -205% (inactive) | 131 | -0.552 (inactive) | -8.1e-05 (inactive) | 0.00614 (inactive) | 9.94% (inactive) | 11.9% (inactive)
CC(=O)NC1(c2nnnn2CCOC(=O)Nc2ccc(Cl)cc2)CCCCC1 | 559 | -12.5% (inactive) | 2.9% (inactive) | 84.6 | -23.9% (inactive) | 91.3 | -0.513 (inactive) | -0.000175 (inactive) | 0.0035 (inactive) | 9.27% (inactive) | 8.82% (inactive)
COC(=O)Cc1csc(N)n1 | 743 | 10% (inactive) | 15% (inactive) | 109 | -54.5% (inactive) | 122 | -0.529 (inactive) | 2.5e-05 (inactive) | 0.00536 (inactive) | 12.4% (inactive) | 22.3% (inactive)
CCC1(C)Cc2c(C#N)c(N)n(-c3ccccc3)c(=O)c2CO1 (stereo not given) | 531 | -8.6% (inactive) | 13.9% (inactive) | 100 | -59.9% (inactive) | 93.4 | -0.622 (inactive) | 6.4e-05 (inactive) | 0.00509 (inactive) | -3.47% (inactive) | 5.33% (inactive)
COc1ncnc2c1N=C1CC(C)(C)CC(N)=C1S2 | 309 | 0.8% (inactive) | -0.2% (inactive) | 115 | -16.2% (inactive) | 115 | -0.37 (inactive) | -3.5e-05 (inactive) | 0.00511 (inactive) | 13.3% (inactive) | 35% (inactive)
O=C(CSC1=NCCS1)NCc1ccco1 | 294 | 0.2% (inactive) | 16.5% (inactive) | 87.2 | -109% (inactive) | 108 | -0.268 (inactive) | 1.6e-06 (inactive) | 0.00551 (inactive) | -13.7% (inactive) | -22.5% (inactive)
O=C(CN1C(=O)COc2ccccc21)NCCN1CCc2ccccc2C1 | 681 | 7.3% (inactive) | 30.2% (inactive) | 95 | -2.1% (inactive) | 92.7 | -0.573 (inactive) | -5.4e-05 (inactive) | 0.00634 (inactive) | 12.1% (inactive) | 26.1% (inactive)
O=C1CC(N2CCOCC2)C(=O)N1c1ccc2c(c1)OCO2 (stereo not given) | 459 | 7.5% (inactive) | -9.9% (inactive) | 105 | -175% (inactive) | 120 | -0.574 (inactive) | -3.1e-05 (inactive) | 0.00505 (inactive) | 4.21% (inactive) | 10.1% (inactive)
CCOC(=O)c1sc(NS(=O)(=O)c2ccc(NC(C)=O)cc2)nc1C | 701 | -3.5% (inactive) | -10.1% (inactive) | 99.8 | 1% (inactive) | 94.9 | -0.448 (inactive) | 1.6e-05 (inactive) | 0.00462 (inactive) | 11.5% (inactive) | 19.8% (inactive)
Cc1nnc2sc(-c3cccc(NC(=O)c4cccnc4)c3)nn12 | 295 | -6% (inactive) | 5% (inactive) | 89.2 | -54% (inactive) | 108 | -0.346 (inactive) | 1.1e-05 (inactive) | 0.006 (inactive) | -21% (inactive) | -15.6% (inactive)
Cc1nc2ccccc2c(=O)n1/N=C/c1ccncc1 | 644 | -6.3% (inactive) | -10.1% (inactive) | 109 | -2.9% (inactive) | 92.1 | -0.526 (inactive) | -3.4e-05 (inactive) | 0.00441 (inactive) | -4.49% (inactive) | 4.48% (inactive)
